Experimental data taken from ChEMBL document CHEMBL1156619, “TX-2152: a conformationally rigid and electron-rich diyne analogue of FTY720 with in vivo antiangiogenic activity” (Bioorg Med Chem, 2008).

Legend:
Gallus gallus [1] = species on record: Gallus gallus; assay: Antiangiogenic activity in chick embryo chorioallantoic membrane assessed as number of eggs showing 3 mm avascular zone at 1 ug; assay type: functional, tissue-based
Method in brief: (§1)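 Fertilized chicken eggs held at 37.6 °C, humidified, for 4 days; 3 mL albumin withdrawn and air sac displaced to drop the CAM, window capped, incubation at 39.0 °C. Next day a silicon ring placed on the 2–3 mm CAM and test solution applied dropwise at room temperature. Compounds in DMSO, vehicle control 0.05% DMSO in 1% methyl cellulose/0.9% NaCl. After 1 day incubator raised to 39.5 °C and eggs incubated 1 more day. Vessels then visualized by injecting fat emulsion (1 mL) into the CAM and scored for inhibition.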

Gallus gallus [2] = species on record: Gallus gallus; assay: Antiangiogenic activity in chick embryo chorioallantoic membrane assessed as number of eggs showing 3 mm avascular zone at 2.5 ug; assay type: functional, tissue-based; method in brief: as §1
Gallus gallus [3] = species on record: Gallus gallus; assay: Antiangiogenic activity in chick embryo chorioallantoic membrane assessed as number of eggs showing 3 mm avascular zone at 5 ug; assay type: functional, tissue-based; method in brief: as §1
Gallus gallus [4] = species on record: Gallus gallus; assay: Antiangiogenic activity in chick embryo chorioallantoic membrane assessed as number of eggs showing 3 mm avascular zone at 10 ug; assay type: functional, tissue-based; method in brief: as §1
[5] = Hydrophobicity, Log P of the compound; assay type: physicochemical; conditions: octanol/water
Method in brief: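 Observed logP (logPow) measured by HPLC on a C18 column. Mobile phase methanol/water 3:1 (v/v) at 1.0 mL/min, UV detection at 254 nm. Test and reference compounds dissolved in mobile phase for injection.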

Gallus gallus [6] = species on record: Gallus gallus; assay: Antiangiogenic activity in chick embryo chorioallantoic membrane assessed as number of eggs showing 3 mm avascular zone at 100 ug; assay type: functional, tissue-based; method in brief: as §1

**Q.** With C#CC#CC#Cc1ccc(CCC(N)(CO)CO)cc1 as the compound, how does the inhibition (Gallus gallus [1]) read?
**A.** 40%

**Q.** And the inhibition (Gallus gallus [2])?
**A.** 67%

**Q.** What about the inhibition (Gallus gallus [3]) of the same compound?
**A.** 67%

**Q.** And the inhibition (Gallus gallus [4])?
**A.** 60%

**Q.** Which logP [5] does the source give for CC(=O)NC(CCc1ccc(C#C[Si](C)(C)C)cc1)(COC(C)=O)COC(C)=O here?
**A.** 4.07

**Q.** For C#CC#Cc1ccc(CCC(N)(CO)CO)cc1, which inhibition (Gallus gallus [1]) is on record?
**A.** 35%

**Q.** And the inhibition (Gallus gallus [2])?
**A.** 71%

**Q.** What about the inhibition (Gallus gallus [3]) of the same compound?
**A.** 79%

**Q.** And the inhibition (Gallus gallus [4])?
**A.** 90%

**Q.** For CC(=O)NC(CCc1ccc(C#CC#C[Si](C)(C)C)cc1)(COC(C)=O)COC(C)=O, which logP [5] is on record?
**A.** 4.97

**Q.** What does the source list for C#Cc1ccc(CCC(N)(CO)CO)cc1?
**A.** inhibition (Gallus gallus [1]): 17%; inhibition (Gallus gallus [3]): 17%; inhibition (Gallus gallus [4]): 42%

**Q.** For CCCCCCCCc1ccc(CCC(N)(CO)CO)cc1, which inhibition (Gallus gallus [1]) is on record?
**A.** 40%

**Q.** And the inhibition (Gallus gallus [4])?
**A.** 77%

**Q.** What about the inhibition (Gallus gallus [6]) of the same compound?
**A.** 100%

**Q.** Which results are given for CO[C@@H]1[C@H](OC(=O)NC(=O)CCl)CC[C@]2(CO2)[C@H]1[C@@]1(C)O[C@@H]1CC=C(C)C?
**A.** inhibition (Gallus gallus [1]): 50%; inhibition (Gallus gallus [3]): 78%; inhibition (Gallus gallus [4]): 82%

**Q.** For CC(=O)NC(CCc1ccc(C#CC#CC#C[Si](C)(C)C)cc1)(COC(C)=O)COC(C)=O, which logP [5] is on record?
**A.** 5.9
